High-throughput results deposited in PubChem by several laboratories.
Sampled rows, rich in hits. Any-hit rate of the full collection: about 3.7%.
AHR act – activates the human aryl hydrocarbon receptor; AHR-responsive luciferase reporter cells, luminescence; activation, % at 5 µM; hit rate 2.5% among 320,000; AID 2796; in the data active means activation above about 47%;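 further: 0% = vehicle wells and 100% = reference agonist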
SR-BI DiI-HDL act – activators of SR-BI mediated HDL lipid uptake. CHO ldlA[mSR-BI] cells, DiI-HDL uptake fluorescence, 3 h; 100 = double the neutral-control signal. activation, % at 12.5 µM. hit rate 0.096% among 320,000;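 active means mean replicate activation of at least 60% and every replicate at or above 60%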;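 further: 0% = median plate neutral-control signal and 100% = twice that signal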
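Test system: SR-BI-overexpressing, LDLR-lacking CHO cells; Medium: Ham's F12 with 0.5% BSA, HEPES 25 mM, pH 7.4; Schedule: 3 h, 37 °C; Technique: bottom-read fluorescence, 550/595 nm.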
SR-BI HDL uptake – inhibitors of mouse SR-BI mediated HDL lipid uptake; ldlA[mSR-BI] CHO cells, DiI-HDL uptake fluorescence, 3 h; inhibition, % at 12.5 µM; hit rate 0.96% among 320,000;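 active means mean replicate inhibition of at least 70% and a set share of replicates each scoring 70 or more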;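 further: 0% = median of neutral control wells and 100% = median of positive control wells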
Target sequence (Q61009 whole entry, looked up): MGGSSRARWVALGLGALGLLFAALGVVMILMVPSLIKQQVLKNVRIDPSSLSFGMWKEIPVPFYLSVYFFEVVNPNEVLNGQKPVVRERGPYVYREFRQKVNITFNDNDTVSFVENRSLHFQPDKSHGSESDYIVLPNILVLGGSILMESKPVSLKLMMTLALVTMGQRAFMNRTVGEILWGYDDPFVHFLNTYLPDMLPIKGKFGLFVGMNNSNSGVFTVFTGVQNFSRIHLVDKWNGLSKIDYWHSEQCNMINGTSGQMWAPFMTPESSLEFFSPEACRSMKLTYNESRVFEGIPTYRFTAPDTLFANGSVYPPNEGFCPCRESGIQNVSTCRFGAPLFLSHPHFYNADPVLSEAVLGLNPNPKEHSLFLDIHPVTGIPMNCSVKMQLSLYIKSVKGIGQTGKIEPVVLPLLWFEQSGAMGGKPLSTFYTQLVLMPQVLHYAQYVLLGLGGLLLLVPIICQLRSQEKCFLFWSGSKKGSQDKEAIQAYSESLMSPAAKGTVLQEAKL
GAA850 FXN act – increases GAA850 frataxin promoter reporter activity; HEK293 lucGAA850 FXN promoter luciferase reporter, 24 h; percent of 10 µM SAHA response; activation, % at 6 µM; hit rate 0.56% among 360,000;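 active means activation above the average of all compounds screened plus 3 SD, cutoff fixed separately per campaign, cut at about 7.5% in these data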;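 further: 0% = DMSO wells and 100% = 10 µM SAHA wells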
GASC-1 inh – inhibitors of human GASC-1 (JMJD2C) demethylase. inhibition, % at 2.35 µM. Q9H3R0. GST-JMJD2C(1-420) H3K9me3 demethylation, DELFIA europium. hit rate 0.069% among 330,000;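 active means more than half of a compound's replicate wells show inhibition beyond 50%, single wells judged on their own value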;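 further: signal counts dimethyl H3K9 product captured on neutravidin plate; 0% = median of DMSO wells and 100% = 0.3 times that DMSO median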
* marks the source's active call; other numbers are inactive results; x = no result given.

SMILES	AHR act	SR-BI DiI-HDL act	SR-BI HDL uptake	GAA850 FXN act	GASC-1 inh
Cc1ccc(NC2CCCN(C(=O)CCn3nccc3C)C2)cc1C (configuration not stated)	38.0	12.9	-12.9	-0.2	-9.9
CC(Nc1nc(N2CCCCC2)nc2ccccc12)c1ccccc1 (configuration not stated)	1.0	4.3	-4.3	-7.2	-7.9
O=C1CN(C(=O)CN2CCCC2)C(c2ccccc2)c2cc(Br)ccc2N1 (configuration not stated)	30.1	18.4	-18.4	2.5	-1.8
Cc1cc(-c2nn(-c3ccccc3F)cc2CN(C)CC(O)CO)c(C)s1 (configuration not stated)	5.3	25.4	-25.4	0.2	0.6
COC(=O)C1=C(C(=O)OC)SC(=C2C(=S)C(C)(C)N(C(=O)C(C)C)c3ccccc32)S1	-0.4	-58.9	58.9	-1.4	35.1
Cc1cccnc1NC(=O)Nc1ccc(Cl)cc1	74.4*	-5.5	5.5	6.6	6.2
C=CCOn1c(=O)c(-c2cc3ccccc3o2)[n+]([O-])c2ccccc21	63.7*	-28.7	28.6	4.2	-1.3
Cc1cc(C(=O)COc2cc(F)ccc2[N+](=O)[O-])c(C)n1C1CC1	76.5*	-15.0	15.1	1.8	0.0
COc1ccc(-n2cnnc2SCC(=O)NC2CC2)cc1	x	x	x	-2.0	x
O=C(NCc1cccnc1)c1ccccc1[N+](=O)[O-]	0.9	9.7	-9.7	1.4	3.7
COc1cc(/C=N\NC(=O)c2sc(N)nc2C)cc(OC)c1OC	62.3*	-4.6	4.6	3.3	-12.4
Cc1cc(C(=O)N/N=C\c2cc(C(C)(C)C)ccc2O)n[nH]1	52.6*	-62.3	62.3	-1.7	-0.3
Cc1cccc(NC(=O)COc2ccc(Br)cc2)n1	77.6*	28.0	-28.0	0.9	-23.4
CCOC(=O)c1c(N/N=C/c2cccnc2)n[nH]c1C	51.6*	-9.4	9.4	-0.7	6.2
CCc1ccc(NC(=O)CCC(=O)N2CCSc3ccccc32)cc1	69.1*	-3.6	3.6	-2.3	-0.7
Cc1cccc(NC(=S)NCc2ccc3c(c2)OCO3)c1	4.4	13.8	-13.8	2.4	6.6
COc1ccc(-c2oc3ccc(-c4ccc(OC)nc4)cc3c2C#CC2(O)CCCCC2)cc1	8.4	-84.9	84.9*	-0.3	27.6
Cc1ccccc1NC(=O)C(C)N1C(=O)c2ccccc2C1=O (configuration not stated)	1.3	13.8	-13.8	-2.3	1.1
COc1ccc(CC(=O)Nc2ccc(N3CCN(c4ccc(OC)cc4)CC3)c(C#N)c2)cc1	6.4	-77.9	77.9*	1.4	3.6
CC1=NN(C(N)=S)C(=O)C1N=Nc1cccc(C(=O)O)c1 (configuration not stated)	x	33.1	-33.1	0.5	-2.6
CCOc1cc(/C=N/O)ccc1OCc1ccc([N+](=O)[O-])cc1	78.1*	-17.7	17.7	3.7	4.9
CC(C)(CO)Nc1nc(Cl)nc(NC2CCCCC2)n1	0.4	6.3	-6.3	2.2	15.6
O=C(COC(=O)C1CCN(c2ccc(C(F)(F)F)cn2)CC1)NCc1cccc(Cl)c1	x	1.3	-1.3	2.3	x
C#CCN1C(=O)C(O)(CC(=O)/C=C/c2ccco2)c2ccccc21 (configuration not stated)	9.6	15.4	-15.4	-1.1	-3.4
Cc1ccc(NC(=O)CCNC(=O)c2ccco2)cc1Cl	2.0	x	x	0.7	-25.8
SMILES	AHR act	SR-BI DiI-HDL act	SR-BI HDL uptake	GAA850 FXN act	GASC-1 inh
CC(=O)n1cc([C@@H]2C=C(C(=O)Nc3ccccc3)O[C@H](OCCCCO)C2)c2ccccc21	56.5*	-22.3	22.3	-0.8	-0.8
Cc1ccccc1NC(=O)c1ccc(CN2CCC(Cc3ccccc3)CC2)cc1	1.8	-37.1	37.1	-4.2	16.6
CCOc1ccccc1N1CCN(C2=C(NS(=O)(=O)c3cccs3)C(=O)c3ccccc3C2=O)CC1	12.6	-81.3	81.3*	-1.0	-15.5
COc1cc(C)c(CN2CCN(S(=O)(=O)c3ccc(Cl)s3)CC2)cc1OC	3.0	-8.0	8.0	1.3	2.0
C/C(=N\Nc1nc(C)cc(C)n1)c1ccc(N2CCOCC2)cc1	26.5	18.1	-18.1	0.4	25.0
CCN(CC)C(=O)Cn1cc(C(=O)C(=O)N2CCN(C)CC2)c2ccccc21	5.9	20.8	-20.8	-0.2	-19.8
Cc1cc(C)n2nc(C(=O)OCC(=O)NNC(=O)c3ccc(Cl)cc3)nc2n1	3.2	9.9	-9.9	0.8	34.0
Cc1cc2ccccn2c1C(=O)c1cc([N+](=O)[O-])cc([N+](=O)[O-])c1	-1.0	-82.5	82.5*	2.2	-6.3
CCOc1cc2[nH]c(=S)n(C3CCN(Cc4ccccc4)CC3)c(=O)c2cc1OCC	2.7	-74.5	74.5*	4.5	2.7
O=C(/C=C/c1c(Cl)cccc1Cl)NCCCn1ccnc1	47.6*	x	x	0.7	10.7
CCOC(=O)N1CCC(c2nc3ccccc3[nH]2)CC1	2.9	2.3	-2.3	5.6	53.4*
CC(C)(C)NC(=O)C(c1ccccn1)N(C(=O)c1csnn1)C1CCCC1 (configuration not stated)	3.6	22.2	-22.2	1.0	-7.0
O=C(N/N=C/c1ccccc1Br)c1cccc(S(=O)(=O)N2CCOCC2)c1	4.7	-79.5	79.5*	0.6	-4.4
Cc1ccc(NC(=O)CSc2nnc(N)s2)cc1S(=O)(=O)N1CCOCC1	-1.9	-8.0	8.0	1.7	-4.9
CC(C)c1ccc(NNC(=O)C2CCC2)cc1	49.3*	21.2	-21.2	2.8	4.2
COc1cc2ccccc2nn1	3.8	26.9	-26.9	2.3	-3.0
O=C(Nc1ccc(-c2nc3ccccc3[nH]2)cc1)C1CCCN(Cc2ccn[nH]2)C1 (configuration not stated)	x	x	x	1.4	x
Cc1cc(C(=O)N/N=C\c2ccc(COc3ccc([N+](=O)[O-])cc3)o2)ccc1[N+](=O)[O-]	5.1	-75.8	75.8*	-0.6	-7.8
CCn1c(=O)c(C(=O)NCc2cccnc2)c(O)c2ccccc21	55.9*	16.4	-16.4	1.6	2.5
Cc1cc(C(=O)N/N=C/c2cc(Br)cc(Br)c2OC(=O)c2ccccc2)n[nH]1	10.9	x	x	x	6.3
Cn1c(/C(C#N)=C/Nc2ccccn2)nc2ccccc21	118.5*	-22.9	22.9	0.3	-14.7
COc1c(/C=N/NC(=O)c2ccncc2)c(CCN(C)C(C)=O)cc2c1OCO2	6.4	145.3*	-145.3	-1.1	14.6
CC(C)N1C(=O)CCC1C(=O)O (configuration not stated)	0.4	16.8	-16.8	2.0	-4.8
Cc1cccc2c1cnn2C(=O)Nc1cc(F)ccc1F	1.9	-3.5	3.5	1.4	6.8
